Source: ChEMBL document CHEMBL3580633, “Benzoxaborole antimalarial agents. Part 4. Discovery of potent 6-(2-(alkoxycarbonyl)pyrazinyl-5-oxy)-1,3-dihydro-1-hydroxy-2,1-benzoxaboroles” (J Med Chem, 2015)

Experiments:
[1] = test system: Mus musculus; assay: Cmax in CD1 mouse assessed as 5-(1-hydroxy-1,3-dihydrobenzo[c][1,2]oxaborol-6-yloxy)pyrazine-2-carboxylic acid level at 5 mg/kg, po by HPLC coupled to tandem mass spectrometry; assay type: ADME, organism-based; set-up: dose 5 mg/kg, route oral; conditions: in vivo
How it was run: (§1)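 The parent ester was given to adult female CD-1 mice at 5 mg/kg, iv or by oral gavage, in PEG 400/dimethylacetamide/water (45/10/45, pH 5.8). Blood was sampled, and the acid formed from the ester in vivo was quantified by HPLC-tandem MS to derive its PK parameters.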

[2] = test system: Mus musculus; assay: AUC (0 to infinity) in CD1 mouse assessed as 5-(1-hydroxy-1,3-dihydrobenzo[c][1,2]oxaborol-6-yloxy)pyrazine-2-carboxylic acid level at 5 mg/kg, po by HPLC coupled to tandem mass spectrometry; assay type: ADME, organism-based; set-up: dose 5 mg/kg, route oral, time infinity; conditions: in vivo; how it was run: as §1
[3] = test system: Plasmodium berghei; assay: Antiplasmodial activity against Plasmodium berghei infected in Swiss Webster mouse assessed as mouse survival at 100 mg/kg, po dosed once daily for 4 consecutive days beginning 1 hr after initial infection and measured on day 12 post infection by Giemsa staining method; assay type: functional
How it was run: (§2)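 Female Swiss Webster mice (about 20 g) infected ip with 6 × 10^6 P. berghei-infected erythrocytes. Oral gavage once daily for 4 days, starting 1 h after infection. Vehicle PEG300/propylene glycol/water (55/25/20 by weight). Giemsa-smear parasitemia counted daily from day 4. Mice euthanised above 50% parasitemia. Survival followed to day 21, 5 mice per dose, chloroquine 30 mg/kg as reference.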

[4] = test system: Plasmodium berghei; assay: Antiplasmodial activity against Plasmodium berghei infected in Swiss Webster mouse assessed as mouse survival at 3 mg/kg, po dosed once daily for 4 consecutive days beginning 1 hr after initial infection and measured on day 12 post infection by Giemsa staining method; assay type: functional; how it was run: as §2
[5] = Cmax in CD1 mouse at 5 mg/kg, po by HPLC coupled to tandem mass spectrometry; assay type: ADME, organism-based; set-up: dose 5 mg/kg, route oral; conditions: in vivo
How it was run: (§3)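 Adult female CD-1 mice received 5 mg/kg by both the iv and the oral-gavage route. Two vehicles were used: PEG 400/dimethylacetamide/water (45/10/45, pH 5.8), or PEG 300/propylene glycol/water (55/25/20, pH 5.9). Blood samples were collected and drug was quantified by HPLC-tandem MS.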

[6] = test system: Plasmodium berghei; assay: Antiplasmodial activity against Plasmodium berghei infected in Swiss Webster mouse assessed as mouse survival at 100 mg/kg, po dosed once daily for 4 consecutive days beginning 1 hr after initial infection and measured on day 15 post infection by Giemsa staining method; assay type: functional; how it was run: as §2
[7] = test system: Mus musculus; assay: Oral bioavailability in CD1 mouse assessed as 5-(1-hydroxy-1,3-dihydrobenzo[c][1,2]oxaborol-6-yloxy)pyrazine-2-carboxylic acid level at 5 mg/kg by HPLC coupled to tandem mass spectrometry; assay type: ADME, organism-based; conditions: in vivo; how it was run: as §1
[8] = test system: Plasmodium berghei; assay: Antiplasmodial activity against Plasmodium berghei infected in Swiss Webster mouse assessed as mouse survival at 100 mg/kg, po dosed once daily for 4 consecutive days beginning 1 hr after initial infection and measured on day 20 post infection by Giemsa staining method; assay type: functional; how it was run: as §2
[9] = test system: Plasmodium berghei; assay: Antiplasmodial activity against Plasmodium berghei infected in Swiss Webster mouse assessed as mouse survival at 33 mg/kg, po dosed once daily for 4 consecutive days beginning 1 hr after initial infection and measured on day 11 post infection by Giemsa staining method; assay type: functional
How it was run: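 Female Swiss Webster mice (about 20 g) were infected ip with 6 × 10^6 P. berghei-infected erythrocytes from a donor mouse. They were dosed by oral gavage once daily for 4 days, starting 1 h post-infection, in PEG 300/propylene glycol/water (55/25/20 by weight). Parasitemia was read daily on Giemsa smears from day 4, and mice were euthanized above 50% parasitemia. Percent survival was tracked to 21 days.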

[10] = test system: Plasmodium berghei; assay: Antiplasmodial activity against Plasmodium berghei infected in Swiss Webster mouse assessed as mouse survival at 3 mg/kg, po dosed once daily for 4 consecutive days beginning 1 hr after initial infection and measured on day 9 post infection by Giemsa staining method
[11] = test system: Mus musculus; assay: Terminal half life in CD1 mouse assessed as 5-(1-hydroxy-1,3-dihydrobenzo[c][1,2]oxaborol-6-yloxy)pyrazine-2-carboxylic acid level at 5 mg/kg, iv by HPLC coupled to tandem mass spectrometry; assay type: ADME, organism-based; conditions: in vivo; how it was run: as §1
[12] = test system: Plasmodium berghei; assay: Antiplasmodial activity against Plasmodium berghei infected in Swiss Webster mouse assessed as mouse survival at 100 mg/kg, po dosed once daily for 4 consecutive days beginning 1 hr after initial infection and measured on day 13 post infection by Giemsa staining method; assay type: functional; how it was run: as §2
[13] = test system: Mus musculus; assay: AUC (0 to infinity) in CD1 mouse assessed as 5-(1-hydroxy-1,3-dihydrobenzo[c][1,2]oxaborol-6-yloxy)pyrazine-2-carboxylic acid level at 5 mg/kg, iv by HPLC coupled to tandem mass spectrometry; assay type: ADME, organism-based; set-up: dose 5 mg/kg, route intravenous, time infinity; conditions: in vivo; how it was run: as §1
[14] = AUC (0 to infinity) in CD1 mouse at 5 mg/kg, iv by HPLC coupled to tandem mass spectrometry; assay type: ADME, organism-based; set-up: dose 5 mg/kg, route intravenous, time infinity; conditions: in vivo; how it was run: as §3
[15] = test system: Mus musculus; assay: Tmax in CD1 mouse assessed as 5-(1-hydroxy-1,3-dihydrobenzo[c][1,2]oxaborol-6-yloxy)pyrazine-2-carboxylic acid level at 5 mg/kg, po by HPLC coupled to tandem mass spectrometry; assay type: ADME, organism-based; conditions: in vivo; how it was run: as §1
[16] = test system: Mus musculus; assay: Oral bioavailability in CD1 mouse at 30 mg/kg by HPLC coupled to tandem mass spectrometry; assay type: ADME, organism-based; conditions: in vivo
How it was run: (§4)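 Adult female CD-1 mice were dosed 10 mg/kg by iv injection or 30 mg/kg by oral gavage, with the compound in 100% saline. Blood samples were collected and drug content was measured by HPLC-tandem MS.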

[17] = test system: Plasmodium falciparum; assay: Antimalarial activity against chloroquine-sensitive Plasmodium falciparum 3D7 cultured in human erythrocytes incubated for 72 hrs by [3H]-hypoxanthine incorporation assay; assay type: functional, organism-based
[18] = Terminal half life in CD1 mouse at 30 mg/kg, po by HPLC coupled to tandem mass spectrometry; assay type: ADME, organism-based; conditions: in vivo, read-out: beta t1/2 (converted); how it was run: as §4
[19] = Cmax in CD1 mouse at 30 mg/kg, po by HPLC coupled to tandem mass spectrometry; assay type: ADME, organism-based; set-up: dose 30 mg/kg, route oral; conditions: in vivo; how it was run: as §4
[20] = test system: Plasmodium berghei; assay: Antiplasmodial activity against Plasmodium berghei infected in Swiss Webster mouse assessed as mouse survival at 200 mg/kg, po dosed once daily for 4 consecutive days beginning 1 hr after initial infection and measured on day 5 post infection by Giemsa staining method; assay type: functional; how it was run: as §2
[21] = test system: Plasmodium berghei; assay: Antiplasmodial activity against Plasmodium berghei infected in Swiss Webster mouse assessed as mouse survival at 200 mg/kg, po dosed once daily for 4 consecutive days beginning 1 hr after initial infection and measured on day 9 post infection by Giemsa staining method; assay type: functional; how it was run: as §2
[22] = test system: Liver microsome; assay: Stability in human liver microsomes assessed as compound remaining at 1 uM incubated for 1 hr in absence of NADPH by LC/MS/MS method; assay type: ADME
How it was run: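 Compound at 1 μM final (from a 1 mg/mL DMSO stock) was incubated with mouse or human liver microsomes (0.5 mg/mL protein) in 100 mM potassium phosphate, pH 7.4, at 37 °C with shaking, with or without 1 mM NADPH. Samples were taken over 0–120 min and tested in duplicate. Reactions were quenched with cold acetonitrile plus internal standard and analyzed by LC/MS/MS.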

[23] = test system: Plasmodium berghei; assay: Antiplasmodial activity against Plasmodium berghei infected in Swiss Webster mouse assessed as mouse survival at 200 mg/kg, po dosed once daily for 4 consecutive days beginning 1 hr after initial infection and measured on day 6 post infection by Giemsa staining method; assay type: functional; how it was run: as §2
[24] = test system: Plasmodium berghei; assay: Antiplasmodial activity against Plasmodium berghei infected in Swiss Webster mouse assessed as mouse survival at 200 mg/kg, po dosed once daily for 4 consecutive days beginning 1 hr after initial infection and measured on day 7 post infection by Giemsa staining method; assay type: functional; how it was run: as §2

## COC(=O)c1cnc(Oc2ccc3c(c2)B(O)OC3)cn1
[1]
  Cmax: 920 ng/mL
[2]
  AUC: 610 ng·h/mL
[3]
  survival at 100 mg/kg: 100%
[4]
  survival at 3 mg/kg: 0%
[5]
  Cmax: 160 ng/mL
[6]
  survival at 100 mg/kg: 40%
[7]
  F: 29%
[8]
  survival at 100 mg/kg: 0%
[9]
  survival at 33 mg/kg: 100%
[10]
  survival at 3 mg/kg: 40%
[11]
  beta t1/2: 7.8 min
[12]
  survival at 100 mg/kg: 60%
[13]
  AUC: 990 ng·h/mL
[14]
  AUC(0-inf): 400 ng·h/mL
[15]
  Tmax: 15 min

## O=C(O)c1cnc(Oc2ccc3c(c2)B(O)OC3)cn1
[3]
  survival at 100 mg/kg: 0%
[16]
  F: 67%
[9]
  survival at 33 mg/kg: 40%
[17]
  IC50: 300 nM
[18]
  half-life: 13.8 min
[19]
  Cmax: 19500 ng/mL

## NC(=O)c1cnc(Oc2ccc3c(c2)B(O)OC3)cn1
[20]
  survival at 200 mg/kg: 100%
[21]
  survival at 200 mg/kg: 40%
[22]
  Stability: 100%
[5]
  Cmax: 1380 ng/mL
[23]
  survival at 200 mg/kg: 100%
[24]
  survival at 200 mg/kg: 100%
[14]
  AUC(0-inf): 2200 ng·h/mL
